The source of these data is PubChem BioAssay AID493238 (Broad Institute, 2011).

Values joined by “and” are separate entries in the source; they are usually repeats but may differ in a detail not shown here. Identical values can stand only once. Active and inactive are the calls of the source.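 The calls were made as follows: active = VEGF mRNA rise whose fitted curve reaches 40% activation within the highest concentration tested on that sample; inactive = the rest, including effects opposite to expected.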

Test system in one assay: not listed separately
The assay can be described thus: VEGF mRNA induction in U2OS cells, dose response, orthogonal assay for HIF pathway activator project, cell-based, RT-PCR, dry powder, set 2 (AID 493238). The note with it: U2OS VEGF mRNA induction, RT-PCR; at 38 µM (top of the series). An outline of the steps:
(§1)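 Assay system: human U2OS osteosarcoma cells, endogenous VEGF-A mRNA; Quantity: 2,000 U2OS cells per well; Times: 24 h pre-growth at 37 °C, 24 h compound treatment; Detection: duplex TaqMan RT-qPCR (FAM VEGF-A, VIC beta-actin), 40 cycles, post-lysis; Doses: duplicate dose-response pinning.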
Consider `Cc1ccc(NC(=O)c2cc(-c3ccccc3)on2)cn1`, for which the activation was 4.7% (inactive). For `O=C(c1cc(-c2ccccc2)on1)N1CCc2cccnc21`, the activation was 5.33% (inactive). Still for that read-out and setting: the figure for `Cc1cccc(NC(=O)c2cc(-c3ccccc3)on2)n1` is 16.6% (inactive). In the case of `O=C(Nc1nnc(-c2ccccc2)s1)c1cc(-c2ccccc2)on1`, the activation is -3.69% (inactive).

With `O=C(c1cc(-c2ccccc2)on1)N1CCC(N2CCOCC2)CC1`, the activation was 2.34% (inactive).

In the case of `O=C(NCc1ccccc1)c1cc(-c2ccccc2)on1`, the activation was -10.1% (inactive).

As for `Cc1ccc(CNC(=O)c2cc(-c3ccccc3)on2)cc1`, the activation is 8.66% (inactive). As to `Cc1ccccc1CNC(=O)c1cc(-c2ccccc2)on1`, the activation is 35.3% (inactive). Take `O=C(Nc1ccc2ccccc2n1)c1cc(-c2ccccc2)on1`: the activation is 4.54% (inactive). Same read-out and setting: the figure for `Cn1c(NC(=O)c2cc(-c3ccccc3)on2)nc2ccccc21` is -9.2% (inactive); for `O=C(c1cc(-c2ccccc2)on1)N1CCC(N2CCCC2)CC1` it is 13.9% (inactive).

Regarding `Cc1cccc(CNC(=O)c2cc(-c3ccccc3)on2)c1`, the activation is 8.64% (inactive).

Turning to `CN1CCN(C(=O)c2cc(-c3ccccc3)on2)CC1`, the activation is 5.56% (inactive). In the case of `O=C(NC1Cc2ccccc2C1)c1cc(-c2ccccc2)on1`, the activation is 2.5% (inactive).

For `O=C(c1cc(-c2ccccc2)on1)N1CCC(CO)CC1`, the activation is 9.68% (inactive). On to `O=C(Nc1cnc2ccccc2c1)c1cc(-c2ccccc2)on1`, for which the activation is -1.59% (inactive). The same measure, in the same setting: the figure for `O=C(Nc1nc2ccccc2s1)c1cc(-c2ccccc2)on1` is 18.7% (inactive).

Take `O=C(NCC1CCCCC1)c1cc(-c2ccccc2)on1`: the activation was -2.71% (inactive). As for `CN(C)CCNC(=O)c1cc(-c2ccccc2)on1`, the activation is 5.67% (inactive). On to `O=C(Nc1nc(-c2ccccc2)cs1)c1cc(-c2ccccc2)on1`, for which the activation is -5.33% (inactive). Still for that read-out and setting: the result for `O=C(Nc1ncc(-c2ccccc2)o1)c1cc(-c2ccccc2)on1` reads -1.45% (inactive). Take `O=C(NCCN1CCCCC1)c1cc(-c2ccccc2)on1`: the activation was -5.63% (inactive).

The subject of the next assay is U2OS VEGF mRNA induction, RT-PCR. The description is as above.
Conditions: not given
An outline of the steps: as §1
With `O=C(NCCN1CCOCC1)c1cc(-c2ccccc2)on1`, the AC40 is 28.8 µM. As to `Cc1ccccc1CNc1nc(-c2ccccn2)nnc1-c1ccccc1`, the AC40 was 1.02 µM. For `c1ccc(-c2nnc(-c3ccccn3)nc2N2CCC(c3ccccc3)C2)cc1` (configuration not stated), the AC40 is 1.52 µM. For the compound `Cc1cccc(CNc2nc(-c3ccccn3)nnc2-c2ccccc2)c1`, the AC40 is 1.45 µM. Take `CC(C)(C)c1ccc(CNc2nc(-c3ccccn3)nnc2-c2ccccc2)cc1`: the AC40 was 0.397 µM. As to `c1ccc(-c2nnc(Nc3nc(-c4ccccn4)nnc3-c3ccccc3)s2)cc1`, the AC40 was 1.3 µM.

Turning to `Cc1ccc(CNc2nc(-c3ccccn3)nnc2-c2ccccc2)cc1`, the AC40 was 0.892 µM. The same measure, in the same setting: the figure for `c1ccc(-c2nnc(-c3ccccn3)nc2NCCCN2CCOCC2)cc1` is 6.5 µM; for `Clc1cccc(CNc2nc(-c3ccccn3)nnc2-c2ccccc2)c1` it is 0.87 µM; for `C=CCNc1nc(-c2ccccn2)nnc1-c1ccccc1` it is 4.47 µM. For the compound `c1ccc(-c2nnc(-c3ccccn3)nc2NCc2cccnc2)cc1`, the AC40 is 2.84 µM. As to `Cn1c(-c2ccccc2)cnc1NC(=O)c1cc(-c2ccccc2)on1`, the AC40 was 35.2 µM. `CC(C)(C)OC(=O)N1CCN(Cc2ccc(O)c3ncccc23)CC1`: the AC40 is 10.2 µM.

On to `O=C(Nc1cn2ccccc2n1)c1cc(-c2ccccc2)on1`, for which the AC40 was 18.6 µM. Regarding `CC(C)(C)CCNC(=O)c1cc(-c2ccccc2)on1`, the AC40 is > 38 µM (inactive). As to `CC1CN(Cc2ccc(O)c3ncccc23)CC(C)O1` (configuration not stated), the AC40 is 9.15 µM. Take `O=C(NCCCn1ccnc1)c1cc(-c2ccccc2)on1`: the AC40 was 10.7 µM. In the case of `N#CC1(c2ccccc2)CCN(Cc2ccc(O)c3ncccc23)CC1`, the AC40 was 28.3 µM. Take `c1ccc(-c2nnc(-c3ccccn3)nc2NCCc2ccccn2)cc1`: the AC40 was 5.54 µM. Still for that read-out and setting: the figure for `Cc1ccc(Nc2nc(-c3ccccn3)nnc2-c2ccccc2)cn1` is 6.12 µM. As for `c1ccc(-c2nnc(-c3ccccn3)nc2N2CCC(C3CCCCC3)C2)cc1` (configuration not stated), the AC40 was 0.843 µM.

As for `O=C(NCCCCO)c1cc(-c2ccccc2)on1`, the AC40 was 5.01 µM.

`Cn1c(-c2ccccc2)cnc1Nc1nc(-c2ccccn2)nnc1-c1ccccc1`: the AC40 was 3.33 µM. Consider `COc1ccc(CNc2nc(-c3ccccn3)nnc2-c2ccccc2)cc1`, for which the AC40 is 1.92 µM. Consider `Oc1ccc(CNC2Cc3ccccc3C2)c2cccnc12`, for which the AC40 was 10.7 µM. The same measure, in the same setting: the figure for `C[C@@H](Nc1nc(-c2ccccn2)nnc1-c1ccccc1)C1CCCCC1` is 0.571 µM; for `Cc1ccc(CNc2nc(-c3ccccn3)nnc2-c2ccccc2)cc1C` it is 0.772 µM; for `O=C(NCCCN1CCOCC1)c1cc(-c2ccccc2)on1` it is 23 µM. For `C[C@H](Nc1nc(-c2ccccn2)nnc1-c1ccccc1)C1CCCCC1`, the AC40 was 1.39 µM. As for `CC(Nc1nc(-c2ccccn2)nnc1-c1ccccc1)c1ccccc1` (configuration not stated), the AC40 was 1.37 µM.

Turning to `C[C@@H](Nc1nc(-c2ccccn2)nnc1-c1ccccc1)c1ccccc1`, the AC40 was 2.22 µM.

Take `Oc1ccc(CN2CCc3ccccc3C2)c2cccnc12`: the AC40 was 5.31 µM and 5.35 µM. On to `c1ccc(-c2nnc(-c3ccccn3)nc2Nc2nc3ccccc3s2)cc1`, for which the AC40 was 0.51 µM. `CCCCNC(=O)c1cc(-c2ccccc2)on1`: the AC40 is 14.6 µM. For the compound `c1ccc(-c2nnc(-c3ccccn3)nc2NCC2CCOCC2)cc1`, the AC40 was 7.58 µM. As to `c1ccc(-c2nnc(-c3ccccn3)nc2NCC2CCCCC2)cc1`, the AC40 was 1.3 µM. `c1ccc(CNc2nc(-c3ccccn3)nnc2-c2ccccc2)cc1`: the AC40 was 1.6 µM. `c1ccc(-c2cccc(CNc3nc(-c4ccccn4)nnc3-c3ccccc3)c2)cc1`: the AC40 is 0.601 µM.

On to `Oc1ccc(CN2CCC3CCCCC3C2)c2cccnc12` (configuration not stated), for which the AC40 is 3.2 µM. For `c1ccc(-c2nnc(-c3ccccn3)nc2Nc2cnc3ccccc3n2)cc1`, the AC40 is 1.1 µM. Take `CN1CCN(c2nc(-c3ccccn3)nnc2-c2ccccc2)CC1`: the AC40 was 5.95 µM. Regarding `Cc1cccc(Nc2nc(-c3ccccn3)nnc2-c2ccccc2)n1`, the AC40 is 2.98 µM. On to `COc1cccc(CNc2nc(-c3ccccn3)nnc2-c2ccccc2)c1`, for which the AC40 was 1.78 µM. With `O=C(NCC1CC1)c1cc(-c2ccccc2)on1`, the AC40 is 17.2 µM.

As to `Oc1ccc(CNC2CCc3ccccc32)c2cccnc12` (configuration not stated), the AC40 was 35.1 µM.

In the case of `OCC1CCN(c2nc(-c3ccccn3)nnc2-c2ccccc2)CC1`, the AC40 was 10.5 µM. With `c1ccc(-c2nnc(-c3ccccn3)nc2N2CCN(c3ccncc3)CC2)cc1`, the AC40 is 2.12 µM. With `COc1ccccc1N1CCN(Cc2ccc(O)c3ncccc23)CC1`, the AC40 was 0.519 µM. In the case of `c1ccc(-c2ccc(CNc3nc(-c4ccccn4)nnc3-c3ccccc3)cc2)cc1`, the AC40 is 0.303 µM. For the compound `c1ccc(-c2nnc(-c3ccccn3)nc2NCCN2CCOCC2)cc1`, the AC40 was 8.15 µM.

On to `c1ccc(-c2nnc(-c3ccccn3)nc2N2CCC(N3CCOCC3)CC2)cc1`, for which the AC40 was 6.52 µM. For `c1ccc(-c2nnc(-c3ccccn3)nc2NCC2CC2)cc1`, the AC40 was 2.4 µM. Still for that read-out and setting: the result for `O=C(NC1CCc2ccccc2C1)c1cc(-c2ccccc2)on1` (configuration not stated) reads > 38 µM (inactive). `c1ccc(-c2cnc(Nc3nc(-c4ccccn4)nnc3-c3ccccc3)s2)cc1`: the AC40 was 0.4 µM. For `CN(C)c1nc(-c2ccccn2)nnc1-c1ccccc1`, the AC40 was 8.23 µM.

For the compound `c1ccc(-c2nnc(-c3ccccn3)nc2NCc2ccccn2)cc1`, the AC40 is 4.53 µM. On the same count and under the same terms, the figure for `OCCCNc1nc(-c2ccccn2)nnc1-c1ccccc1` is 8.34 µM; for `c1ccc(-c2csc(Nc3nc(-c4ccccn4)nnc3-c3ccccc3)n2)cc1` it is 0.597 µM; for `c1ccc(CCNc2nc(-c3ccccn3)nnc2-c2ccccc2)cc1` it is 4.92 µM. Regarding `CC(C)(C)CCNc1nc(-c2ccccn2)nnc1-c1ccccc1`, the AC40 is 0.768 µM and 0.974 µM. Turning to `O=C(NCCCO)c1cc(-c2ccccc2)on1`, the AC40 is 11.5 µM.

`Oc1ccc(CN2CCC(Cc3ccccc3)CC2)c2cccnc12`: the AC40 is 6.76 µM. In the case of `O=C(c1cc(-c2ccccc2)on1)N1CCN(c2ccncc2)CC1`, the AC40 is > 38 µM (inactive).

As to `O=C(Nc1ncc2ccccc2n1)c1cc(-c2ccccc2)on1`, the AC40 is 36.2 µM. For the compound `OCC1CCN(Cc2ccc(O)c3ncccc23)CC1`, the AC40 is 3.56 µM.
